# From ChEMBL document CHEMBL5608193, “Discovery of bivalent small molecule degraders of cyclin-dependent kinase 7 (CDK7)” (Eur J Med Chem, 2024)
# Calls of active or inactive are those of the source. No cut-off for these calls is given here.
# What was measured:
# CDK7/Cyclin H/MNAT1 = CDK7/Cyclin H/MNAT1 (Homo sapiens, UniProt P50613); assay: Inhibition of CDK7/CycH/MNAT1 (unknown origin) assessed as change in TR-FRET ratio using Cdk7/9tide as substrate and ATP by in vitro Adapta Eu kinase assay; assay type: protein-complex assay
# How it was run: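 Adapta Eu kinase assay run at ThermoFisher on CDK7/Cyclin H/MNAT1 with ATP at Km.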
# [1] = target: T1, von Hippel-Lindau disease tumor suppressor/Cyclin-dependent kinase 7 (Homo sapiens) (UniProt P50613+P40337); assay: PROTAC activity at CDK7/VHL in human Jurkat cells assessed as degradation of CDK7 at 0.1 uM measured after 16 hrs incubation by immunoblot analysis relative to control; assay type: cell-based
# How it was run: (§1)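 Jurkat cells given VHL-recruiting compounds at 0.1 or 1 μM for 16 h. RIPA lysis, BCA normalization, 4–20% SDS-PAGE, nitrocellulose transfer. CDK7 (1:1000) and β-actin probed overnight at 4 °C, IRDye secondaries, Odyssey detection. Quantified against control, mean ± SEM from three independent biological replicates.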
# [2] = target: T1, von Hippel-Lindau disease tumor suppressor/Cyclin-dependent kinase 7 (Homo sapiens); assay: PROTAC activity at CDK7/VHL in human Jurkat cells assessed as degradation of CDK7 at 1 uM measured after 16 hrs incubation by immunoblot analysis relative to control; assay type: cell-based; how it was run: as §1
# [3] = target: T1, von Hippel-Lindau disease tumor suppressor/Cyclin-dependent kinase 7 (Homo sapiens); assay: PROTAC activity at CDK7/VHL in human Jurkat cells assessed as degradation of CDK7 at 0.1 uM by immunoblot analysis; assay type: cell-based; conditions: time 0.5-24 hrs, TDE = time-dependent effect
# How it was run: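 Jurkat time course at 0.1 μM, lysates taken at set time points from 0.5 up to 24 h. CDK7 immunoblotted after RIPA lysis, SDS-PAGE and near-infrared detection with β-actin loading control.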
# [4] = target: T1, von Hippel-Lindau disease tumor suppressor/Cyclin-dependent kinase 7 (Homo sapiens); assay: PROTAC activity at CDK7/VHL in human Jurkat cells assessed as degradation of CDK7 measured after 6 hrs incubation by immunoblot analysis; assay type: cell-based; conditions: dose 10-5000 nM
# [5] = target: T1, von Hippel-Lindau disease tumor suppressor/Cyclin-dependent kinase 7 (Homo sapiens); assay: PROTAC activity at CDK7/VHL in human OVCAR-3 cells assessed as degradation of CDK7 at 0.1 to 5 uM measured after 6 hrs incubation by immunoblot analysis; assay type: cell-based; conditions: dose 0.1-5 µM
# [6] = target: T1, von Hippel-Lindau disease tumor suppressor/Cyclin-dependent kinase 7 (Homo sapiens); assay: PROTAC activity at CDK7/VHL in human SU-DHL-5 cells assessed as degradation of CDK7 at 0.1 to 5 uM measured after 6 hrs incubation by immunoblot analysis; assay type: cell-based; conditions: dose 0.1-5 µM
# [7] = target: T1, von Hippel-Lindau disease tumor suppressor/Cyclin-dependent kinase 7 (Homo sapiens); assay: PROTAC activity at CDK7/VHL in human Jurkat cells assessed as degradation of CDK7 in presence of 10 uM (S,R,S)-AHPC-me at 0.1 uM measured after 6 hrs incubation by immunoblot analysis; assay type: cell-based
# How it was run: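 Jurkat cells pretreated 2 h with MG132, MLN-4924, YKL-5–167 or a VHL ligand, then given degrader for 6 h. CDK7 immunoblotted: RIPA lysis, SDS-PAGE, anti-CDK7 1:1000, IRDye secondaries.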
# [8] = target: von Hippel-Lindau disease tumor suppressor/Cyclin-dependent kinase 2 (Homo sapiens) (UniProt P24941+P40337); assay: PROTAC activity at CDK2/VHL in human Jurkat cells assessed as degradation of CDK7 measured at 10 to 500 nM after 6 hrs incubation by Western blotting analysis; assay type: cell-based; conditions: dose 10-500 nM
# [9] = target: von Hippel-Lindau disease tumor suppressor/Cyclin-dependent kinase 4 (Homo sapiens) (UniProt P11802+P40337); assay: PROTAC activity at CDK4/VHL in human Jurkat cells assessed as degradation of CDK7 measured at 10 to 500 nM after 6 hrs incubation by Western blotting analysis; assay type: cell-based; conditions: dose 10-500 nM
# [10] = target: von Hippel-Lindau disease tumor suppressor/Cyclin-dependent kinase 5 (Homo sapiens) (UniProt Q00535+P40337); assay: PROTAC activity at CDK5/VHL in human Jurkat cells assessed as degradation of CDK7 measured at 10 to 500 nM after 6 hrs incubation by Western blotting analysis; assay type: cell-based; conditions: dose 10-500 nM
# [11] = target: von Hippel-Lindau disease tumor suppressor/Cyclin-dependent kinase 8 (Homo sapiens) (UniProt P49336+P40337); assay: PROTAC activity at CDK8/VHL in human Jurkat cells assessed as degradation of CDK7 measured at 10 to 500 nM after 6 hrs incubation by Western blotting analysis; assay type: cell-based; conditions: dose 10-500 nM
# [12] = target: T1, von Hippel-Lindau disease tumor suppressor/Cyclin-dependent kinase 7 (Homo sapiens); assay: PROTAC activity at CDK7/VHL in human Jurkat cells assessed as degradation of CDK7 measured at 0.1 to 5 uM after 6 hrs incubation by Western blotting analysis; assay type: cell-based; conditions: dose 0.1-5 µM
# How it was run: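 Jurkat cells dosed across a concentration series up to 5 μM for 6 h. CDK7 immunoblot via RIPA lysis, 4–20% SDS-PAGE, IRDye secondaries. Quantified as mean ± SEM from three independent biological replicates.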
# [13] = target: T1, von Hippel-Lindau disease tumor suppressor/Cyclin-dependent kinase 7 (Homo sapiens); assay: PROTAC activity at CDK7/VHL in human Jurkat cells assessed as degradation of Cyclin H measured at 0.1 to 5 uM after 6 hrs incubation by Western blotting analysis; assay type: cell-based; conditions: dose 0.1-5 µM
# How it was run: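 Jurkat and OVCAR3 cells treated 6 h across a concentration series. Blots probed for CDK7, MAT1 (1:1000) and Cyclin H (1:1000) overnight at 4 °C, with β-actin control and IRDye secondaries.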
# SU-DHL-5 = assay: Antiproliferative activity against human SU-DHL-5 cells assessed as cell viability measured after 72 hrs by CellTiter-Glo assay; assay type: functional, cell-based; conditions: SU-DHL-5, 72 h
# How it was run: (§2)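 Cells grown in RPMI 1640 with 10% heat-inactivated FBS and penicillin/streptomycin at 37 °C, 5% CO2, mycoplasma-negative. Seeded at 10^4/ml. Compounds dispensed digitally from 10 mM or 1 mM DMSO stocks, DMSO equalized, triplicate wells. After 72 h, CellTiter-Glo added for 10–15 min at room temperature and luminescence read.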
# MOLT-4 = assay: Antiproliferative activity against human MOLT-4 cells assessed as cell viability measured after 72 hrs by CellTiter-Glo assay; assay type: functional, cell-based; conditions: MOLT-4, 72 h; how it was run: as §2
# A549 = assay: Antiproliferative activity against human A549 cells assessed as cell viability measured after 72 hrs by CellTiter-Glo assay; assay type: functional, cell-based; conditions: A549, 72 h; how it was run: as §2
# [14] = Observed volume of distribution at steady state in male CD1 mouse at 3 mg/kg, IV measured upto 24 hrs by LC-MS/MS-39 analysis; assay type: ADME, organism-based; conditions: in vivo, read-out: Vdss
# How it was run: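 Three male CD1 mice given a single 3 mg/kg intravenous dose. Plasma prepared on ice by centrifugation (2000 g, 5 min, 4 °C) within 15 min, held at about −70 °C. Acetonitrile precipitation, then LC-MS/MS quantitation. Mean ± SD, n=3.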
# [15] = Half life in male CD1 mouse at 10 mg/kg, IP measured upto 24 hrs by LC-MS/MS-39 analysis; assay type: ADME, organism-based; conditions: in vivo
# How it was run: (§3)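 Male CD1 mice, n=3, one 10 mg/kg intraperitoneal dose. Blood sampled at 0, 0.25, 0.5, 1, 2, 4, 6, 8 and 24 h. Kept on wet ice and spun to plasma (2000 g, 5 min, 4 °C) within 15 min, stored at about −70 °C. Protein precipitation with acetonitrile, then LC-MS/MS. Values are mean ± SD of three mice.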
# [16] = Tmax in male CD1 mouse at 10 mg/kg, IP measured upto 24 hrs by LC-MS/MS-39 analysis; assay type: ADME, organism-based; conditions: in vivo; how it was run: as §3
# [17] = AUClast in male CD1 mouse at 10 mg/kg, IP measured upto 24 hrs by LC-MS/MS-39 analysis; assay type: ADME, organism-based; conditions: in vivo; how it was run: as §3
# T1 sequence (P40337 whole entry, looked up): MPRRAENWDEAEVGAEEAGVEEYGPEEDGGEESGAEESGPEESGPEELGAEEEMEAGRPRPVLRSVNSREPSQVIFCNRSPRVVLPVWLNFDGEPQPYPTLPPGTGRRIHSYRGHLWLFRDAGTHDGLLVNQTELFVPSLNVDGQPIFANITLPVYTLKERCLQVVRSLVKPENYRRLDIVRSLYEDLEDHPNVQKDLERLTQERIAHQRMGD
# T1 sequence (P50613 whole entry, looked up): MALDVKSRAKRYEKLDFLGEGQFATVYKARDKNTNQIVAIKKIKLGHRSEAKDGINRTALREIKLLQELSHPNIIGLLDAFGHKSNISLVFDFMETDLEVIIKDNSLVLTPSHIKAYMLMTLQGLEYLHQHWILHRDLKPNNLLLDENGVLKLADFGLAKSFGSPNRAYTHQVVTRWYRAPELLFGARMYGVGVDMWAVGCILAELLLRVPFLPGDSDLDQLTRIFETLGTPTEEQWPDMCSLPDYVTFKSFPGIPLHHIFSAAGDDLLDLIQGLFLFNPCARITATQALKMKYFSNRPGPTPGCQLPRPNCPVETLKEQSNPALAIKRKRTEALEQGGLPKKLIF
# Sequence of von Hippel-Lindau disease tumor suppressor/Cyclin-dependent kinase 5 (Homo sapiens) (P40337 whole entry, looked up): as the sequence (P40337 whole entry, looked up) above
# Sequence of von Hippel-Lindau disease tumor suppressor/Cyclin-dependent kinase 5 (Homo sapiens) (Q00535 whole entry, looked up): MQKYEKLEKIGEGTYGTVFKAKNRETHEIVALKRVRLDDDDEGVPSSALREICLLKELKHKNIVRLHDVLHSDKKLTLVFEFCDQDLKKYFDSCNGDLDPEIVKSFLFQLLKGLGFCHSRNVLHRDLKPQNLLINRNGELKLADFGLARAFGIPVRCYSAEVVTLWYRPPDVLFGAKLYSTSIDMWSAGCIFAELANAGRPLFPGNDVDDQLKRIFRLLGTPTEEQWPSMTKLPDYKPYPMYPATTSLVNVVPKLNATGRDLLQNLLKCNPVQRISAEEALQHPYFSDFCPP
# Sequence of von Hippel-Lindau disease tumor suppressor/Cyclin-dependent kinase 8 (Homo sapiens) (P40337 whole entry, looked up): as the sequence (P40337 whole entry, looked up) above
# Sequence of von Hippel-Lindau disease tumor suppressor/Cyclin-dependent kinase 8 (Homo sapiens) (P49336 whole entry, looked up): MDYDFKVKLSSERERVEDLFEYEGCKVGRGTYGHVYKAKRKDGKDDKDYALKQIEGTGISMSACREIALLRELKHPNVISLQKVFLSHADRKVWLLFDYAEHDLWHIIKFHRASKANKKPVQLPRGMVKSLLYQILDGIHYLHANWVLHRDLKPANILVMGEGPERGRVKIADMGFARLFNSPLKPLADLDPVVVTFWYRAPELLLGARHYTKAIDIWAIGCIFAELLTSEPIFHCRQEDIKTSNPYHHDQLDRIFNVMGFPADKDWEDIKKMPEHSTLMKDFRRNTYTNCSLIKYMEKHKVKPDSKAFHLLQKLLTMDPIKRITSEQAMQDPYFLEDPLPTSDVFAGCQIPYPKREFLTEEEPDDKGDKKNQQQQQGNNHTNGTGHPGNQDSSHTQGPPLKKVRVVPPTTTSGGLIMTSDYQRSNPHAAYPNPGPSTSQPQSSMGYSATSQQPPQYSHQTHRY
# Sequence of von Hippel-Lindau disease tumor suppressor/Cyclin-dependent kinase 4 (Homo sapiens) (P11802 2-303 limits assumed): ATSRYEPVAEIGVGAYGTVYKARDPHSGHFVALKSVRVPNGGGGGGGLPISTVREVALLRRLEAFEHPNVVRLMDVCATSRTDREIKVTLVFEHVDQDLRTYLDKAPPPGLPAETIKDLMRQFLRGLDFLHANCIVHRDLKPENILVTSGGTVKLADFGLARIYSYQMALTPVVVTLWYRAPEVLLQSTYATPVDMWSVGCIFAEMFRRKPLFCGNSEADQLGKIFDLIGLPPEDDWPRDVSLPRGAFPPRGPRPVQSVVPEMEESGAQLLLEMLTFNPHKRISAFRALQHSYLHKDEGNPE
# Sequence of von Hippel-Lindau disease tumor suppressor/Cyclin-dependent kinase 4 (Homo sapiens) (P40337 whole entry partner): as the sequence (P40337 whole entry, looked up) above
# Sequence of CDK7/Cyclin H/MNAT1 (P51946 whole entry): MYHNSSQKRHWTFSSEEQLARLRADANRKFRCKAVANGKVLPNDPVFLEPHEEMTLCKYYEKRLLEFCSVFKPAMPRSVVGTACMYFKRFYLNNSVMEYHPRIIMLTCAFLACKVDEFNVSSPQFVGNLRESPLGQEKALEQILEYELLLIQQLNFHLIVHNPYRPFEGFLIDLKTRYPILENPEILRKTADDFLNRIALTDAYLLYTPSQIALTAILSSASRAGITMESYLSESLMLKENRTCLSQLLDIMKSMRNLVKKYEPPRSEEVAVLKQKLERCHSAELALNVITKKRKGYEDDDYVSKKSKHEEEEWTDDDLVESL
# Sequence of CDK7/Cyclin H/MNAT1 (P50613 whole entry): as the sequence (P50613 whole entry, looked up) above
# Sequence of CDK7/Cyclin H/MNAT1 (P51948 whole entry, further chain): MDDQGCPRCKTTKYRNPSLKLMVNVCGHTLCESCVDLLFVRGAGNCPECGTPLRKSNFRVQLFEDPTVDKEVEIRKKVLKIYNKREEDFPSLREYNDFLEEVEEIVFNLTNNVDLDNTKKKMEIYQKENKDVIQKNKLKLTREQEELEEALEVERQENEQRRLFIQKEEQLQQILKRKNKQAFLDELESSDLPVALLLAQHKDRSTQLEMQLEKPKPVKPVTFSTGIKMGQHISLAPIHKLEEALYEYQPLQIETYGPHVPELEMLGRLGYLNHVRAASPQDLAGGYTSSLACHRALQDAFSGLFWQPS
structure (smiles),measurement,setting,value
Cc1ncsc1-c1ccc([C@H](C)NC(=O)[C@@H]2C[C@@H](O)CN2C(=O)[C@@H](NC(=O)CCCC#Cc2ccc(C(=O)Nc3n[nH]c4c3CN(C(=O)N[C@H](CN(C)C)c3ccccc3)C4(C)C)cc2)C(C)(C)C)cc1,IC50,CDK7/Cyclin H/MNAT1,20.1 nM
same,Activity,[1],95%
same,Activity,[2],95%
same,Activity,[3],Tde
same,Efficacy,[4],Dose-Dependent Effect
same,Activity,[5],Dose-Dependent Effect
same,Activity,[6],Dose-Dependent Effect
same,Activity,[7],inactive
same,Activity,[8],inactive
same,Activity,[9],inactive
same,Activity,[10],inactive
same,Activity,[11],inactive
same,Activity,[12],Active
same,Activity,[13],Active
same,IC50,SU-DHL-5,52 nM
same,IC50,MOLT-4,89 nM
same,IC50,A549,332 nM
same,Vd,[14],0.345 L/kg
same,t1/2,[15],2.82 h
same,Tmax,[16],1 h
same,AUClast,[17],19.4 µM·h
